Laboratory results published in ChEMBL document CHEMBL1127787, “1,2,3-Triazole-[2',5'-bis-O-(tert-butyldimethylsilyl)-beta-D- ribofuranosyl]-3'-spiro-5"-(4"-amino-1",2"-oxathiole 2",2"-dioxide) (TSAO) analogues: synthesis and anti-HIV-1 activity” (J Med Chem, 1994).

Columns and labels:
CCRF-CEM [1] = assay: Tested for the inhibitory activity of virus induced giant cell formation in HIV-1 infected CEM cells; assay type: functional, cell-based; settings: Homo sapiens
CCRF-CEM [2] = assay: Tested for the inhibitory activity of virus induced giant cell formation in HIV-2 infected CEM cells; assay type: functional, cell-based; settings: Homo sapiens
MT4 [3] = assay: Tested for the inhibitory activity of HIV-1 infected MT-4 cells; assay type: functional, cell-based; settings: Homo sapiens
In short: (§1)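 MT-4 cells (5 × 10^5/mL) grown in RPMI-1640 with 10% FCS, 2 mM L-glutamine and 0.075% NaHCO3. Infected with HIV-1 or HIV-2 at 100 CCID50/mL and mixed with compound dilutions (100 to 0.006 µg/mL). After 5 days viable cells were counted by trypan blue staining. EC50 is the concentration that reduces viable-cell loss in infected cultures by 50%.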

MT4 [4] = assay: Tested for the inhibitory activity of HIV-2 infected MT-4 cells; assay type: functional, cell-based; settings: Homo sapiens; in short: as §1
MT4 [5] = assay: Tested for the cytotoxic concentration required to reduce the number of viable mock infected MT-4 cells; assay type: functional; settings: Homo sapiens
In short: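 Mock-infected MT-4 cells (5 × 10^5/mL) in RPMI-1640 with 10% FCS were exposed to compound dilutions (100 to 0.006 µg/mL). Viable cells were counted by trypan blue at day 5; about 150-200 cells were counted in controls. CC50 is the concentration that reduces viable cell number by 50%.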

MT4 [6] = assay: Tested for the ratio between CC50 (MT-4) to EC50 (MT-4); assay type: functional, Homo sapiens

Compound | EC50 (CCRF-CEM [1]) | EC50 (CCRF-CEM [2]) | EC50 (MT4 [3]) | EC50 (MT4 [4]) | CC50 (MT4 [5]) | Ratio (MT4 [6])
Cc1cn([C@@H]2O[C@H](CO[Si](C)(C)C(C)(C)C)C3(OS(=O)(=O)C=C3N)[C@H]2O[Si](C)(C)C(C)(C)C)c(=O)[nH]c1=O (some centres undefined) | 0.06 µM | > 20 µM | – | > 20 µM | 14 µM | –
COC(=O)c1cn([C@@H]2O[C@H](CO[Si](C)(C)C(C)(C)C)[C@@]3(OS(=O)(=O)C=C3NC(C)=O)[C@H]2O[Si](C)(C)C(C)(C)C)nn1 | 28 µM | > 32 µM | ≥ 32 µM | > 32 µM | 56 µM | <=1.7
COC(=O)c1nnn([C@@H]2O[C@H](CO[Si](C)(C)C(C)(C)C)[C@@]3(OS(=O)(=O)C=C3N)[C@H]2O[Si](C)(C)C(C)(C)C)c1C(=O)OC | 0.53 µM | > 30 µM | 0.48 µM | > 150 µM | 111 µM | 231
COCc1cn([C@@H]2O[C@H](CO[Si](C)(C)C(C)(C)C)[C@@]3(OS(=O)(=O)C=C3N)[C@H]2O[Si](C)(C)C(C)(C)C)nn1 | 2.3 µM | > 70 µM | 27 µM | > 35 µM | 73 µM | 2.44
CCOC(=O)c1nnn([C@@H]2O[C@H](CO[Si](C)(C)C(C)(C)C)[C@@]3(OS(=O)(=O)C=C3N)[C@H]2O[Si](C)(C)C(C)(C)C)c1C(=O)OCC | 1.6 µM | > 60 µM | 3.8 µM | > 30 µM | 55 µM | 14.5
CCCCc1cn([C@@H]2O[C@H](CO[Si](C)(C)C(C)(C)C)[C@@]3(OS(=O)(=O)C=C3N)[C@H]2O[Si](C)(C)C(C)(C)C)nn1 | 1.5 µM | > 7 µM | 2.6 µM | > 170 µM | 107 µM | 41
CC(C)(C)[Si](C)(C)OC[C@H]1O[C@@H](n2cc(CBr)nn2)[C@H](O[Si](C)(C)C(C)(C)C)[C@]12OS(=O)(=O)C=C2N | > 1.3 µM | > 1.3 µM | ≥ 6.5 µM | > 6.5 µM | 14 µM | <2.1
CC(C)(C)[Si](C)(C)OC[C@H]1O[C@@H](n2cc(CCCCl)nn2)[C@H](O[Si](C)(C)C(C)(C)C)[C@]12OS(=O)(=O)C=C2N | 0.66 µM | > 33 µM | 0.58 µM | > 170 µM | 53 µM | 91.4
CN(C)C(=O)c1cn([C@@H]2O[C@H](CO[Si](C)(C)C(C)(C)C)[C@@]3(OS(=O)(=O)C=C3N)[C@H]2O[Si](C)(C)C(C)(C)C)nn1 | 1.2 µM | > 7 µM | 0.42 µM | > 7 µM | 12 µM | 28.1
CCOC(OCC)c1cn([C@@H]2O[C@H](CO[Si](C)(C)C(C)(C)C)[C@@]3(OS(=O)(=O)C=C3N)[C@H]2O[Si](C)(C)C(C)(C)C)nn1 | > 150 µM | > 150 µM | 73 µM | > 150 µM | > 150 µM | >2.1
CC(C)(C)[Si](C)(C)OC[C@H]1O[C@@H](n2cc([Si](C)(C)C)nn2)[C@H](O[Si](C)(C)C(C)(C)C)[C@]12OS(=O)(=O)C=C2N | 2.8 µM | > 2.6 µM | ≥ 6.6 µM | > 6.6 µM | 9.5 µM | <=1.44
CCOC(OCC)c1cnnn1[C@@H]1O[C@H](CO[Si](C)(C)C(C)(C)C)[C@@]2(OS(=O)(=O)C=C2N)[C@H]1O[Si](C)(C)C(C)(C)C | > 150 µM | > 150 µM | > 40 µM | > 40 µM | > 150 µM | ><1
Cc1ccnc2c1NC(=O)c1cccnc1N2C1CC1 [NEVIRAPINE] | 0.11 µM | > 80 µM | 0.12 µM | > 80 µM | > 80 µM | >625
Cc1cn([C@H]2C[C@H](N=[N+]=[N-])[C@@H](CO)O2)c(=O)[nH]c1=O [ZIDOVUDINE] | – | – | – | – | 6 µM | 3000

The next lines start with results.

EC50 (CCRF-CEM [1]) | EC50 (CCRF-CEM [2]) | Compound | EC50 (MT4 [3]) | EC50 (MT4 [4]) | CC50 (MT4 [5]) | Ratio (MT4 [6])
0.08 µM | > 7 µM | CNC(=O)c1cnnn1[C@@H]1O[C@H](CO[Si](C)(C)C(C)(C)C)[C@@]2(OS(=O)(=O)C=C2N)[C@H]1O[Si](C)(C)C(C)(C)C | 0.16 µM | > 7 µM | 27 µM | 171
1.1 µM | > 35 µM | CC(=O)c1cn([C@@H]2O[C@H](CO[Si](C)(C)C(C)(C)C)[C@@]3(OS(=O)(=O)C=C3N)[C@H]2O[Si](C)(C)C(C)(C)C)nn1 | 1.5 µM | > 7 µM | 13 µM | 8.6
0.9 µM | > 7 µM | CC(C)(C)[Si](C)(C)OC[C@H]1O[C@@H](n2cc(C(N)=O)nn2)[C@H](O[Si](C)(C)C(C)(C)C)[C@]12OS(=O)(=O)C=C2N | 1.2 µM | > 7 µM | 15 µM | 12.5
1.3 µM | > 165 µM | CCOC(=O)c1cnnn1[C@@H]1O[C@H](CO[Si](C)(C)C(C)(C)C)[C@@]2(OS(=O)(=O)C=C2N)[C@H]1O[Si](C)(C)C(C)(C)C | 3.2 µM | > 165 µM | > 165 µM | >51
1.1 µM | > 70 µM | CC(=O)c1cnnn1[C@@H]1O[C@H](CO[Si](C)(C)C(C)(C)C)[C@@]2(OS(=O)(=O)C=C2N)[C@H]1O[Si](C)(C)C(C)(C)C | 2.3 µM | > 35 µM | 69 µM | 30
3.9 µM | > 35 µM | CCCc1cnnn1[C@@H]1O[C@H](CO[Si](C)(C)C(C)(C)C)[C@@]2(OS(=O)(=O)C=C2N)[C@H]1O[Si](C)(C)C(C)(C)C | 3.13 µM | > 350 µM | > 175 µM | >56
1.4 µM | > 6.9 µM | Cc1cn([C@@H]2O[C@H](CO[Si](C)(C)C(C)(C)C)[C@@]3(OS(=O)(=O)C=C3N)[C@H]2O[Si](C)(C)C(C)(C)C)nn1 | 2.8 µM | > 35 µM | 23 µM | 8.4
3.4 µM | > 7.5 µM | CC(C)(C)[Si](C)(C)OC[C@H]1O[C@@H](n2ccnn2)[C@H](O[Si](C)(C)C(C)(C)C)[C@]12OS(=O)(=O)C=C2N | 3.8 µM | > 7.5 µM | 15 µM | 4.1
0.82 µM | > 7 µM | CC(C)(C)[Si](C)(C)OC[C@H]1O[C@@H](n2nncc2CCCCl)[C@H](O[Si](C)(C)C(C)(C)C)[C@]12OS(=O)(=O)C=C2N | 1.9 µM | > 164 µM | 79 µM | 40.6
0.13 µM | > 40 µM | COC(=O)c1cnnn1[C@@H]1O[C@H](CO[Si](C)(C)C(C)(C)C)[C@@]2(OS(=O)(=O)C=C2N)[C@H]1O[Si](C)(C)C(C)(C)C | 0.9 µM | > 150 µM | 128 µM | 142
0.18 µM | > 40 µM | COC(=O)c1cn([C@@H]2O[C@H](CO[Si](C)(C)C(C)(C)C)[C@@]3(OS(=O)(=O)C=C3N)[C@H]2O[Si](C)(C)C(C)(C)C)nn1 | 0.6 µM | > 150 µM | ≥ 150 µM | >=249
0.9 µM | > 14 µM | COCc1cnnn1[C@@H]1O[C@H](CO[Si](C)(C)C(C)(C)C)[C@@]2(OS(=O)(=O)C=C2N)[C@H]1O[Si](C)(C)C(C)(C)C | 2.4 µM | > 7 µM | 28 µM | 11
1.2 µM | > 7 µM | CNC(=O)c1cn([C@@H]2O[C@H](CO[Si](C)(C)C(C)(C)C)[C@@]3(OS(=O)(=O)C=C3N)[C@H]2O[Si](C)(C)C(C)(C)C)nn1 | 0.41 µM | > 7 µM | 12 µM | 28.8
> 1.3 µM | > 6 µM | CC(C)(C)[Si](C)(C)OC[C@H]1O[C@@H](n2nncc2CBr)[C@H](O[Si](C)(C)C(C)(C)C)[C@]12OS(=O)(=O)C=C2N | ≥ 6 µM | > 6 µM | 13 µM | <2.1
1.5 µM | > 35 µM | CCCCc1cnnn1[C@@H]1O[C@H](CO[Si](C)(C)C(C)(C)C)[C@@]2(OS(=O)(=O)C=C2N)[C@H]1O[Si](C)(C)C(C)(C)C | 1.58 µM | > 170 µM | ≥ 170 µM | >=115
0.14 µM | > 7 µM | CC(C)(C)[Si](C)(C)OC[C@H]1O[C@@H](n2nncc2C(N)=O)[C@H](O[Si](C)(C)C(C)(C)C)[C@]12OS(=O)(=O)C=C2N | 0.52 µM | > 7 µM | 15 µM | 28.1
